We go through 1 compound from ChEMBL document CHEMBL5325390, “1,2,4-Triazole-3-thione analogues with an arylakyl group at position 4 as metallo-β-lactamase inhibitors” (Bioorg Med Chem, 2022).

Series [1] has as its system metallo-β-lactamase IMP-1 (Pseudomonas aeruginosa). In words: Inhibition of IMP1 (unknown origin) expressed in Escherichia coli BL21(DE3) assessed as substrate hydrolysis at 200 uM by UV-Vis spectrophotometric analysis relative to control.
The next series relates to Escherichia coli. Description: Synergistic antimicrobial activity against blaNDM-1-producing multidrug-resistant Escherichia coli SI-004M clinical isolate assessed as meropenem MIC at 32 ug/ml by CLSI based microdilution method (reference value: 64 ug/ml). It counts as functional. The note with it: dose 32 µg/ml.
Series [2] addresses T1, Angiotensin-converting enzyme (Oryctolagus cuniculus, UniProt P12822).
T1 sequence (P12822 whole entry): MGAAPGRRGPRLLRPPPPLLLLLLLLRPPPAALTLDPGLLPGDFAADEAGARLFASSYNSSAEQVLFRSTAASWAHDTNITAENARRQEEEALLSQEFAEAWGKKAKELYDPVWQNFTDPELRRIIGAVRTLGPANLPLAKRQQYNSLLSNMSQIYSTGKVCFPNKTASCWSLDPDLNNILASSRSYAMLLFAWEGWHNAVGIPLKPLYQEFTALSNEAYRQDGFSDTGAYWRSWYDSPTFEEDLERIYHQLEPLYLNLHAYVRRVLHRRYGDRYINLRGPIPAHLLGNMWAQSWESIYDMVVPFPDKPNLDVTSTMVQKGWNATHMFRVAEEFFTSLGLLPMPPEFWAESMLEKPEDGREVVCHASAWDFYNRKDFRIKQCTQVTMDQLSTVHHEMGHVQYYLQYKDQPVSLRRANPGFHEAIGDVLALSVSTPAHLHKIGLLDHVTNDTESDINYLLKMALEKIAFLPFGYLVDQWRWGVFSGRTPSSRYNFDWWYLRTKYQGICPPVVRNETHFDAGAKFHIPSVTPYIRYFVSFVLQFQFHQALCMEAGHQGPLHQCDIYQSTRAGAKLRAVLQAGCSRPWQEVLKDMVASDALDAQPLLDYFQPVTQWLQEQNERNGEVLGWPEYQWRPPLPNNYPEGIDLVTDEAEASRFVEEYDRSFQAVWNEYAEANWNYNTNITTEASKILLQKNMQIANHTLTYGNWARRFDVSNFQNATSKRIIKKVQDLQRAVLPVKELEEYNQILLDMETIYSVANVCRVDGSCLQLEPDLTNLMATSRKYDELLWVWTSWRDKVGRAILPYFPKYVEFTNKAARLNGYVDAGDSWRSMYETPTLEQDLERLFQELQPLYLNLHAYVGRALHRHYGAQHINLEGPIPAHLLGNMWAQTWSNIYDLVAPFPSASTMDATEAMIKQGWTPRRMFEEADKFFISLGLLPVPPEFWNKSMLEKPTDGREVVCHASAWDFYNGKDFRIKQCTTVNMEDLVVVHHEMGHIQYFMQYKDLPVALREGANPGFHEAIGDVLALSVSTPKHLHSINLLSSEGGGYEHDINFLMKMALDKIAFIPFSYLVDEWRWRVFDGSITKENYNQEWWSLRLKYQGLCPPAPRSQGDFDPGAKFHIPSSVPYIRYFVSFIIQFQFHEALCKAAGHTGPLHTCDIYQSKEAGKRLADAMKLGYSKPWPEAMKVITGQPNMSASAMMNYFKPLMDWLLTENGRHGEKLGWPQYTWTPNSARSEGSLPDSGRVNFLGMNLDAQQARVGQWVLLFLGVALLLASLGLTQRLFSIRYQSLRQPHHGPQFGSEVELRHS
In words: Binding affinity to rabbit lung angiotensin-converting enzyme assessed as inhibition constant.

Series [3] concerns Klebsiella pneumoniae. In words: Antimicrobial synergistic activity against blaVIM-1-producing multidrug-resistant Klebsiella pneumoniae 7023 clinical isolate assessed as meropenem MIC at 32 ug/ml by CLSI based broth microdilution method (reference value: 16 ug/ml). Type of series: functional. The note with it: dose 32 µg/ml.
The test system of series [4] is metallo-β-lactamase IMP-1 (Pseudomonas aeruginosa). In words: Inhibition of IMP1 (unknown origin) expressed in Escherichia coli BL21(DE3) assessed as substrate hydrolysis at 100 uM by UV-Vis spectrophotometric analysis relative to control.
The target of series [5] is T2, Angiotensin-converting enzyme (Oryctolagus cuniculus) (UniProt P12822).
T2 sequence (whole entry): T1 sequence (P12822 whole entry)
Description: Inhibition of rabbit lung angiotensin-converting enzyme at 100 uM using Abz-Gly-Phe-(NO2)-Pro as substrate by fluorescence based microplate reader analysis relative to control. Type of series: tissue-based. Put shortly:
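Rabbit lung ACE, 1.5 mU per well, in 150 mM Tris, 750 mM NaCl, pH 8.3, with Abz-Gly-Phe(NO2)-Pro substrate. Blank-corrected fluorescence of released Abz-Gly-OH (ex 316, em 413 nm) followed up to 90 min. Test compounds at 100 µM; captopril control at 100 nM. Inhibition % = 100 − (vi/v0 × 100).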

Series [6] can be described thus: Binding affinity to VIM-4 (unknown origin) expressed in Escherichia coli BL21(DE3) assessed as inhibition constant by measuring rate of substrate hydrolysis by UV-Vis spectrophotometric analysis. The procedure, abridged: (§1)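 Purified MBL (1–70 nM) with 150 µM imipenem or meropenem as reporter substrate, 50 mM HEPES pH 7.5, 30 °C. Hydrolysis followed by absorbance at 300 nm without and with inhibitor (0.5 µM–1 mM). Ki from the slope of v0/vi vs [I] under a competitive model, or from Dixon plots varying inhibitor and substrate. […] Triplicate, mean ± SD.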

In series [7] the target is Metallo-beta-lactamase type 2 (Bacteria, UniProt C7C422). In words: Binding affinity to NDM1 (unknown origin) expressed in Escherichia coli BL21(DE3) assessed as inhibition constant by measuring rate of substrate hydrolysis by UV-Vis spectrophotometric analysis. The note with it: read-out: Ki. The procedure, abridged: as §1
The subject of series [8] is Klebsiella pneumoniae. Description: Antimicrobial synergistic activity against blaVIM-4-producing multidrug-resistant Klebsiella pneumoniae VA416/02 clinical isolate assessed as meropenem MIC at 32 ug/ml by CLSI based broth microdilution method (reference value: 16 ug/ml). It counts as functional. The note with it: dose 32 µg/ml. Background: Broth dilution looks for growth in wells or tubes with falling amounts of substance.

The test system of the next series is HeLa. Description: Cytotoxicity against human HeLa cells assessed as induction of cell lysis upto 250 uM measured for 72 hrs by realtime-glo MT assay. Type of series: toxicity, cell-based. Put shortly:
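HeLa cells at 1,500 cells/well exposed to compound up to 250 µM for up to 72 h. Viability read by RealTime-Glo MT luminescent assay. Triplicate.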

Series [9] in a line: Binding affinity to VIM-2 (unknown origin) expressed in Escherichia coli BL21(DE3) assessed as inhibition constant by measuring rate of substrate hydrolysis by UV-Vis spectrophotometric analysis. Put shortly: as §1
For a further series, the target named is Beta-lactamase VIM-1 (Bacteria, UniProt Q8GDC1). In words: Binding affinity to VIM-1 (unknown origin) expressed in Escherichia coli BL21(DE3) assessed as inhibition constant by measuring rate of substrate hydrolysis by UV-Vis spectrophotometric analysis. The procedure, abridged:
as §1

Molecules are shown by their SMILES.

By inhibition is commonly meant the change of the read-out against control, counted positive when it falls. Broadly, the MIC is the lowest concentration that inhibits growth of the organism. By Ki is commonly meant the dissociation constant of the complex between target and ligand, obtained from inhibition or displacement.

Metallo-beta-lactamase type 2, sequence (C7C422 whole entry): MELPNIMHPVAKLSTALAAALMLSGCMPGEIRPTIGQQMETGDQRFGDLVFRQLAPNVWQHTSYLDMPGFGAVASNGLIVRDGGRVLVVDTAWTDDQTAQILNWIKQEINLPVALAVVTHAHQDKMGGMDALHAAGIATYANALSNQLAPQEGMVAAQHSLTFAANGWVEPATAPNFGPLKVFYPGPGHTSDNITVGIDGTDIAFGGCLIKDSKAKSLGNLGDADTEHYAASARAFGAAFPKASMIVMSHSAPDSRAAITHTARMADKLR

On to `Oc1ccc(CCn2c(-c3cccc(-c4ccccc4)c3)n[nH]c2=S)c(O)c1`, for which the inhibition in series [1] was under 50%; in series [4] it was under 30%; in series [5], 35%. In addition, the values for the MIC in the series with Escherichia coli, with Klebsiella pneumoniae [3] and in the series on Klebsiella pneumoniae [8] were 32 µg/mL, 2 µg/mL and 4 µg/mL, respectively. For the same compound, the inhibition constant Ki in [2] was determined as 55 µM; in series [6] it was 0.82 µM; in series [7], 14.3 µM; in series [9], 1.3 µM; on Beta-lactamase VIM-1 it was 0.41 µM. Also, in the series with HeLa, the Activity result is listed as “Non-Toxic”.
